In ChEMBL document CHEMBL1152681, “Natural and synthetic 2'-hydroxy-chalcones and aurones: synthesis, characterization and evaluation of the antioxidant and soybean lipoxygenase inhibitory activity” (Bioorg Med Chem, 2009):

How the values were obtained:
[1] = Antioxidant activity assessed as hydrogen peroxide scavenging activity by peroxyoxalate chemiluminescent method; type: functional
[2] = tested on: Radical scavenging activity; assay: Antioxidant activity assessed as DPPH radical scavenging activity at 50 uM after 20 mins; type: functional
[3] = Antioxidant activity assessed as superoxide anion radical scavenging activity at 10 uM; type: functional
Method in brief: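 Non-enzymatic superoxide generation from PMS/NADH/air-oxygen, measured by NBT reduction. Compounds preincubated 2 min before NADH was added. Mixture of 3 µM PMS, 78 µM NADH and 25 µM NBT in phosphate buffer pH 7.4, incubated 2 min at room temperature. Absorbance read at 560 nm against a PMS-containing blank. Caffeic acid was the standard.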

[4] = tested on: Radical scavenging activity; assay: Antioxidant activity assessed as DPPH radical scavenging activity at 100 uM after 60 mins; type: functional
Method in brief: (§1)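 DPPH (0.05 mM) in absolute ethanol; compounds in DMSO added to final 0.1 mM. Mixture shaken vigorously and left 20 min or 60 min. Absorbance read at 517 nm and percent activity calculated. Three replicates, averaged.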

[5] = Inhibition of soybean 5-lipoxygenase by UV-absorbance based enzyme assay; design: species or system Glycine max
Method in brief: (§2)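 Soybean lipoxygenase (enzyme solution 1/9 × 10^-4 w/v in saline) incubated at room temperature with sodium linoleate and compound in DMSO, in Tris buffer pH 9. Conversion to 13-hydroperoxylinoleic acid recorded at 234 nm and compared with a standard inhibitor.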

[6] = Antioxidant activity assessed as inhibition of AAPH-induced lipid peroxidation at 10 uM by uV spectrophotometry; type: functional
Method in brief: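 Aqueous linoleic acid dispersion (16 mM, 10 µL) in 0.05 M phosphate buffer pH 7.4, prethermostated at 37 °C. Oxidation started under air with AAPH (40 mM solution, 50 µL) and run with 10 µL compound aliquots. The control contained the same DMSO level. The rate of conjugated diene hydroperoxide formation was followed by the rise in absorbance at 234 nm at 37 °C.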

[7] = Antioxidant activity assessed as hydroxyl radical scavenging activity at 100 uM; type: functional
Method in brief: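 Fe3+/ascorbic acid-generated hydroxyl radicals detected by the Nash method as formaldehyde formed from DMSO oxidation. The mixture held EDTA 0.1 mM, Fe3+ 167 µM, DMSO 33 mM, test compound 0.1 mM and ascorbic acid 10 mM in 50 mM phosphate buffer pH 7.4. Incubated 30 min at 37 °C, then stopped with CCl3COOH (17% w/v). Trolox was the standard.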

[8] = tested on: Radical scavenging activity; assay: Antioxidant activity assessed as DPPH radical scavenging activity at 100 uM after 20 mins; type: functional; method in brief: as §1
[9] = tested on: Radical scavenging activity; assay: Antioxidant activity assessed as DPPH radical scavenging activity at 50 uM after 60 mins; type: functional
[10] = tested on: Glycine max; assay: Inhibition of soybean 5-lipoxygenase at 100 uM by UV-absorbance based enzyme assay; method in brief: as §2

SMILES	IC50 [1] [µM]	IC50 [5] [µM]	inhibition [10] [%]	Activity [2] [%]	Activity [3] [%]	Activity [4] [%]	inhibition [6] [%]	Activity [7] [%]	Activity [8] [%]	Activity [9] [%]
COc1cc(OC)c2c(c1)O/C(=C\c1ccc(C)cc1)C2=O			0	0	97.4	29.2	72	100	8.5	0
COc1cc(O)c(C(=O)/C=C/c2ccc(OC)c(OC)c2)c(OC)c1	88		1.6	0	86.8	20.8	73.6	42.2	12.9	0
COc1ccccc1/C=C1\Oc2ccccc2C1=O [(Z)-2'-METHOXYAURONE]	466		39.9	4.2	73.7	43.1	71.1	100	25	0
COc1ccc(/C=C2\Oc3ccccc3C2=O)cc1OC [3',4'-DIMETHOXY-AURONE]	44				97.4		53.3	76.7		
COc1cc(OC)c2c(c1)O/C(=C\c1ccccc1OC)C2=O	2400	100		4.2	55.3	30.8	87.1	77.9	1.8	0
COCOc1cc(OCOC)c2c(c1)O/C(=C\c1ccc(OCOC)c(OCOC)c1)C2=O			0							
O=c1c(O)c(-c2ccc(O)c(O)c2)oc2cc(O)cc(O)c12 [QUERCETIN]	162									
COc1cccc(/C=C2\Oc3ccccc3C2=O)c1 [3'-METHOXY-AURONE]	1990		34.9	11.1	50	83.8	62.3	57.8	87.9	0
CC1=C(/C=C/C(C)=C/C=C/C(C)=C/C=C/C=C(C)/C=C/C=C(C)/C=C/C2=C(C)CCCC2(C)C)C(C)(C)CCC1 [BETA CAROTENE]	16.9									
COc1ccc(/C=C2\Oc3cc(OC)cc(OC)c3C2=O)cc1 [4,4',6-TRIMETHOXY-AURONE]	1090	50		2.8	63.2	11.5	42.6	100	0	0
CC(Cc1ccc(O)c(O)c1)C(C)Cc1ccc(O)c(O)c1 (stereo unspecified) [NORDIHYDROGUAIARETIC ACID]		40		84		83			81	83
O=C1/C(=C/c2ccc(O)c(O)c2)Oc2cc(O)cc(O)c21			0			97.7	77.8		84.9	
COCOc1cc(O)c(C(=O)/C=C/c2ccc(OCOC)c(OCOC)c2)c(OCOC)c1			14.1	5.6	50	65.4	77.1	100	42.6	0
Cc1c(C)c2c(c(C)c1O)CCC(C)(C(=O)O)O2 (stereo unspecified)							63	73.4		

Further lines, with some results ahead:

IC50 [1] [µM]	IC50 [5] [µM]	inhibition [10] [%]	SMILES	Activity [2] [%]	Activity [3] [%]	Activity [4] [%]	inhibition [6] [%]	Activity [7] [%]	Activity [8] [%]	Activity [9] [%]
657	82		COc1cc(O)c(C(=O)/C=C/c2ccc(Cl)cc2)c(OC)c1	0	100	46.9	42.7	100	15.1	0
291	70		COc1ccc(/C=C2\Oc3ccccc3C2=O)cc1 [4'-METHOXY-AURONE]	13.9	81.6	23.8	64.6	76.4	5.1	0
665	53		COc1cc(O)c(C(=O)/C=C/c2ccc(C)cc2)c(OC)c1	0	100	24.6	100	100	9.6	0
		7.8	COc1cc(OC)c2c(c1)O/C(=C\c1ccc(Cl)cc1)C2=O	0	84.2	20.8	82.9	91.5	6.3	0
228	67.5		COc1ccc(/C=C/C(=O)c2ccccc2O)cc1OC	0	100	28.5	64.6	84.1	6.3	0
713	56		O=C(/C=C/c1ccc(Cl)cc1)c1ccccc1O	0	84.2	40.8	74.4	100	0	0
940		36.4	COc1cccc(/C=C/C(=O)c2ccccc2O)c1	0	97.4	34.6	75.8	57	0	0
456		2.3	COc1ccc(/C=C/C(=O)c2c(O)cc(OC)cc2OC)cc1 [FLAVOKAWAIN A]	0	50	40.8	80.9	78.7	6.3	0
76		0	O=C(/C=C/c1ccc(O)c(O)c1)c1c(O)cc(O)cc1O [3,4,2',4',6'-PENTAHYDROXYCHALCONE]			94.9	0		100	
503		20	COc1cc(O)c(C(=O)/C=C/c2ccccc2OC)c(OC)c1	9.7	89.5	47.7	68.4	0	15.1	5.9
	600		O=C(O)/C=C/c1ccc(O)c(O)c1 [CAFFEIC ACID]		5.5					
1040	52.5		Cc1ccc(/C=C/C(=O)c2ccccc2O)cc1	0	84.2	43.8	49.6	100	0	1.5
4140		26.4	O=C1/C(=C/c2ccc(Cl)cc2)Oc2ccccc21	11.1	89.5	76.2	46.4	0	49.3	10.3
500		5	COc1ccc(/C=C/C(=O)c2ccccc2O)cc1	0	73.7	40.8	61.6	100	0	0
599	100		COc1ccccc1/C=C/C(=O)c1ccccc1O	0	92.1	57.7	43.1	100	11.8	0
2010		32.4	Cc1ccc(/C=C2\Oc3ccccc3C2=O)cc1	5.6	68.4	49.2	43.1	84.5	23.9	29.4
